Data as given in ChEMBL document CHEMBL1629681 (Antimicrob Agents Chemother, 2010).

What was measured:
Format in all cases: ADME, organism-based
[1] = Cmax in patient with end-stage renal failure undergoing hemodiafiltration at 4 mg/kg, iv after 2 hrs by LC/MS/MS analysis; parameters: dose 4 mg/kg, route intravenous; conditions: human, in vivo
Outline: (§1)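 End-stage renal failure patients on 6-h Genius dialysis, hemodialysis or hemodiafiltration received a single 2-h iv infusion of 4 mg/kg. Venous plasma sampled before dosing and at 1, 2, 3, 4, 6 and 6.5 h from a site other than the infusion line, stored at −20°C. Quantified by LC-MS-MS against a 30 to 5,000 ng/ml calibration, analysed noncompartmentally.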

[2] = Cmax in patient with end-stage renal failure undergoing genius system-mediated dialysis at 4 mg/kg, iv after 2 hrs by LC/MS/MS analysis; parameters: dose 4 mg/kg, route intravenous; conditions: human, in vivo; outline: as §1
[3] = Terminal half life in human with normal renal function; conditions: in vivo, read-out: beta t1/2 (converted)
[4] = Cmax in patient with end-stage renal failure undergoing hemodialysis at 4 mg/kg, iv after 2 hrs by LC/MS/MS analysis; parameters: dose 4 mg/kg, route intravenous; conditions: human, in vivo; outline: as §1

SMILES: C[C@@H](c1ncncc1F)[C@](O)(Cn1cncn1)c1ccc(F)cc1F [VORICONAZOLE]
- Cmax [1]: 1900 ng/mL
- Cmax [2]: 1800 ng/mL
- half-life [3]: 7 h
- Cmax [4]: 1700 ng/mL
